Measured values published in ChEMBL document CHEMBL4196009, “Novel vitexin-inspired scaffold against leukemia” (Eur J Med Chem, 2018).
Calls of active or inactive are those of the source. The calls are words filed in the database; no cut-off is given here.

Columns and labels:
[1] = test system: THLE-2; assay: Antiproliferative activity against human THLE2 cells after 72 hrs by CelTiter-Glo assay; type: cell-based; conditions: THLE-2, 72 h
[2] = test system: KOPN-8; assay: Induction of apoptosis in human KOPN8 cells assessed as early apoptotic cells at 10 uM after 24 hrs by Annexin V-FITC/propidium iodide staining-based flow cytometry (reference value: 0.1%); type: functional
Summary of the method: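 KOPN-8 cells treated 24 h alongside a DMSO vehicle and a staurosporine (2.0 µM) positive control. Apoptosis was scored by FITC Annexin V / propidium iodide flow cytometry with quadrant gating (early, late apoptotic). DNA content was measured by PI staining to give the percentage of cells in G0/G1, S and G2/M. Groups were compared by t-test; error bars are SD.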

[3] = test system: KOPN-8; assay: Induction of apoptosis in human KOPN8 cells assessed as upregulation of cleaved PARP level at 100 uM pre-treated with NAC for 1 hr and measured after 3 hrs by Western blot analysis; type: functional, cell-based
Summary of the method: (§1)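 KOPN-8 cells were exposed to compound for 3 h and 24 h, with or without N-acetylcysteine added to a parallel set as antioxidant. Lysates were analysed by Western blot for cleaved PARP, Mcl-1, Ser-2-phosphorylated RNAPII CTD, cMyc, total Rb and pRb. Signals were compared against controls for dose-dependent change.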

[4] = test system: MCF7; assay: Induction of oxidative stress in human MCF7 cells transfected with mRuby-Mito-7 with fugene assessed as increase in intracellular total ROS levels at 50 uM treated 30 mins post NAC addition measured after 1 hr by fluorimetric analysis; type: functional, cell-based
Summary of the method: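 MCF-7 cells carried an mRuby-Cox8A mitochondrial label. They were exposed to 50 of compound, alone or together with 50 of N-acetylcysteine, for 1 h. Cells were then stained with CellROX green (ex/em 485/520 nm) plus Hoechst 33342 nuclear stain. Total and mitochondrial ROS fluorescence was imaged in live cells and quantified relative to control.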

[5] = test system: KOPN-8; assay: Induction of apoptosis in human KOPN8 cells assessed as effect on Mcl-1 level at 10 uM pre-treated with NAC for 1 hr and measured after 3 hrs by Western blot analysis relative to control; type: functional
[6] = test system: KOPN-8; assay: Induction of apoptosis in human KOPN8 cells assessed as effect on Mcl-1 level at 100 uM pre-treated with NAC for 1 hr and measured after 3 hrs by Western blot analysis relative to control; type: functional; summary of the method: as §1
[7] = test system: KOPN-8; assay: Induction of apoptosis in human KOPN8 cells assessed as effect on Mcl-1 level at 30 uM after 3 hrs by Western blot analysis relative to control; type: functional; summary of the method: as §1
[8] = species: Homo sapiens; assay: Inhibition of RNA polymerase 2 C-terminal domain phosphorylation at Ser2 residue in human KOPN8 cells at 30 uM pre-treated with NAC for 1 hr and measured after 3 hrs by Western blot analysis relative to control; type: cell-based; summary of the method: as §1
[9] = species: Homo sapiens; assay: Inhibition of RNA polymerase 2 C-terminal domain phosphorylation at Ser2 residue in human KOPN8 cells at 10 uM pre-treated with NAC for 1 hr and measured after 24 hrs by Western blot analysis relative to control; type: cell-based; summary of the method: as §1
[10] = test system: KOPN-8; assay: Effect on c-Myc expression in human KOPN8 cells at 100 uM pre-treated with NAC for 1 hr and measured after 24 hrs by Western blot analysis relative to control; type: functional
[11] = test system: KOPN-8; assay: Effect on c-Myc expression in human KOPN8 cells at 10 uM pre-treated with NAC for 1 hr and measured after 24 hrs by Western blot analysis relative to control; type: functional
[12] = test system: KOPN-8; assay: Effect on c-Myc expression in human KOPN8 cells at 10 uM pre-treated with NAC for 1 hr and measured after 3 hrs by Western blot analysis relative to control; type: functional
[13] = test system: KOPN-8; assay: Effect on c-Myc expression in human KOPN8 cells at 30 uM pre-treated with NAC for 1 hr and measured after 3 hrs by Western blot analysis relative to control; type: functional
[14] = biological target: T1, Retinoblastoma-associated protein (Homo sapiens) (UniProt P06400); assay: Inhibition of Rb phosphorylation in human KOPN8 cells assessed as ratio of phosphorylated Rb to total Rb levels at 30 uM after 3 hrs by Western blot analysis relative to control; type: cell-based
T1 sequence (whole entry): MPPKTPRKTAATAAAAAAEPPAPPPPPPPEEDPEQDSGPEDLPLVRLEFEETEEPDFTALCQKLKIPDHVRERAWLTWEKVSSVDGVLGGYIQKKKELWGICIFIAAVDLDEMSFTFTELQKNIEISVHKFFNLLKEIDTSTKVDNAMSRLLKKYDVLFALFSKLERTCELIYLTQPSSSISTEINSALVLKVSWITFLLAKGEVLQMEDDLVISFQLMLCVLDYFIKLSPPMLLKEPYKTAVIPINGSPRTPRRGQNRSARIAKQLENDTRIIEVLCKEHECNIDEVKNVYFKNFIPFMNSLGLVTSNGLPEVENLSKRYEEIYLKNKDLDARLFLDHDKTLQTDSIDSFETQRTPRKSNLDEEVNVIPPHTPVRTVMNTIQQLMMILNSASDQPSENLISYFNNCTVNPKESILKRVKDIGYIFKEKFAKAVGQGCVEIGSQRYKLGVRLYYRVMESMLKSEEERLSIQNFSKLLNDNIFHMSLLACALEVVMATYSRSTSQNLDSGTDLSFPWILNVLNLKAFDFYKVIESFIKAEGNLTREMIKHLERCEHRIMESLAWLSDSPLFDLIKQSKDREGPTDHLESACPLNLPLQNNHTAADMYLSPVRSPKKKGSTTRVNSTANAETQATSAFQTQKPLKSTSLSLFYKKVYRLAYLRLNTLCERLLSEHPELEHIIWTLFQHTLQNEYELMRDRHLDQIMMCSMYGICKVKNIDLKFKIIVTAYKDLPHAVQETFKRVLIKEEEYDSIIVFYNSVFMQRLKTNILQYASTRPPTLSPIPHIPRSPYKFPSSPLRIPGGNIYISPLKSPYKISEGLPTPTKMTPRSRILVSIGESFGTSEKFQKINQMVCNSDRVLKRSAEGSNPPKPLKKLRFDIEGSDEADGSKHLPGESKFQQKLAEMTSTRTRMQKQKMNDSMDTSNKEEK
Summary of the method: (§2)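 KOPN-8 pre-B ALL cells were treated for 3 h and 24 h, with or without N-acetyl cysteine added to a parallel set of cells as an antioxidant/ROS quencher. Lysates were analysed by Western blot for phosphorylated Rb and total Rb. The same blots also probed PARP cleavage, Mcl-1, Ser-2-phosphorylated RNAPII CTD and cMyc.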

[15] = biological target: T1, Retinoblastoma-associated protein (Homo sapiens); assay: Inhibition of Rb phosphorylation in human KOPN8 cells assessed as ratio of phosphorylated Rb to total Rb levels at 10 uM pre-treated with NAC for 1 hr and measured after 3 hrs by Western blot analysis relative to control; type: cell-based; summary of the method: as §2
[16] = test system: MDA-MB-231; assay: Cell cycle arrest in human MDA-MB-231 cells assessed as accumulation at G2/M phase at 5 uM after 24 hrs by propidium iodide staining-based flow cytometry (reference value: 9.38%); type: functional
[17] = test system: KOPN-8; assay: Induction of apoptosis in human KOPN8 cells assessed as effect on Mcl-1 level at 0.5 uM after 3 hrs by Western blot analysis relative to control; type: functional
[18] = test system: KOPN-8; assay: Effect on c-Myc expression in human KOPN8 cells at 0.5 uM after 24 hrs by Western blot analysis relative to control; type: functional

Compound	EC50 [1] [µM]	Activity [2] [%]	Activity [3]	Activity [4]	fold change (FC) [5]	fold change (FC) [6]	fold change (FC) [7]	fold change (FC) [8]	fold change (FC) [9]	fold change (FC) [10]	fold change (FC) [11]	fold change (FC) [12]	fold change (FC) [13]	fold change (FC) [14]	fold change (FC) [15]	Activity [16] [%]	fold change (FC) [17]	fold change (FC) [18]
COc1ccc(-c2c(I)c(=O)c3c(OC)cc(OC)cc3n2S(=O)(=O)c2ccc(OC)cc2)cc1	57	0.2	inactive	inactive	0.8	0.5	0.6	0.9	1.5	0.1	1.3	0.9	1	1	1	–	–	–
CN(C)C(=O)c1cc2cnc(Nc3ccc(N4CCNCC4)cn3)nc2n1C1CCCC1 [RIBOCICLIB]	–	–	–	–	–	–	–	–	–	–	–	–	–	–	–	4.51	0.9	1.2
